Test results: ChEMBL document CHEMBL1157767, “Phenylcinnamides as novel antimitotic agents” (J Med Chem, 2010)
Active and inactive are the calls of the source. The calls are words filed in the database; no cut-off is given here.

Tests used:
HeLa [1] = test: Induction of mitotic arrest in human HeLa cells assessed as disruption of microtubule assembly at 25 uM after 6 hrs fluorescence confocal microscopy; type: functional, cell-based
Outline: (§1)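 HeLa on nitric acid-washed coverslips, treated at 70% confluency for 6 h with compound (25 μM) or DMSO (0.2% final). Glutaraldehyde fixation in BRB-80, Triton X-100 permeabilization, NaBH₄ reduction, goat-serum block, FITC anti-α-tubulin plus Alexa-Fluor 488 secondary, propidium iodide with RNase A; laser scanning confocal imaging, 63× oil objective.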

U-937 [2] = test: Cytotoxicity against human U937 cells after 72 hrs MTS assay; type: functional, cell-based; details: U-937, 72 h
Outline: (§2)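 Cells in RPMI-1640/10% FBS seeded at 1 × 10⁵ (U-937, HL-60) or 1.5 × 10⁵ (HL-60/VCR) cells/mL with compound from DMSO series, 10 concentrations 100 μM to 5 nM, five replicates; 72 h at 37 °C. MTS/PMS added until vehicle OD ≈1.5, A490. Internal positive and DMSO controls; IC50 by four-parameter logistic fit; SD from ≥3 experiments, or mean of two.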

HeLa [3] = test: Cytotoxicity against human HeLa cells after 72 hrs SRB assay; type: functional, cell-based
Outline: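 HeLa cells (5 × 10⁴ cells/mL suspension) seeded with compound from DMSO dilution series, 10 concentrations 100 μM to 5 nM, five replicates each; 72 h at 37 °C, 5% CO₂. TCA fixation, sulforhodamine B staining, bound dye released in 10 mM Tris pH 10.5, A510. Plate positive and DMSO controls calibrate % death; IC50 from four-parameter logistic fit; SD from ≥3 experiments, or mean of two.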

HL-60 [4] = test: Cytotoxicity against human HL60 cells after 72 hrs MTS assay; type: functional, cell-based; details: HL-60, 72 h; outline: as §2
HL-60 [5] = test: Cytotoxicity against vincristine-resistant human HL60 cells after 72 hrs MTS assay; type: functional, cell-based; details: HL-60, 72 h; outline: as §2
HL-60 [6] = test: Selectivity ratio of IC50 for vincristine-resistant human HL60 cells to IC50 for human HL60 cells; type: functional
Outline: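 Ratio of MTS-assay IC50 (72 h) in P-gp-overexpressing, vincristine/colchicine-resistant HL-60/VCR over IC50 in parental HL-60.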

HeLa [7] = test: Cell cycle arrest in human HeLa cells by accumulation of cells at M phase at 100 nM after 9 hrs by propidium iodide staining based flow cytometry; type: functional
Outline: (§3)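 HeLa synchronized in G1/S by double thymidine block, released by washing and plated in fresh medium with test agent (25 μM or 100 nM) or DMSO vehicle for 9 h at 37 °C. Cells fixed in 3% formaldehyde-PBS, permeabilized in cold MeOH, stained with mouse anti-phospho(Ser10) histone H3 then Alexa-Fluor 488 secondary, RNase A-treated, propidium iodide DNA stain. Dual-laser flow cytometry; PI marks G2/M, phospho-H3 marks M-phase.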

HeLa [8] = test: Cell cycle arrest in human HeLa cells by accumulation of cells at G2 phase at 100 nM after 9 hrs by propidium iodide staining based flow cytometry; type: functional; outline: as §3
U-937 [9] = test: Cell cycle arrest in human U937 cells by accumulation of cells at G2/M phase at 25 uM after 9 hrs by propidium iodide staining based flow cytometry; type: functional
HeLa [10] = test: Cell cycle arrest in human HeLa cells by accumulation of cells at G2/M phase at 25 uM after 9 hrs by M-phase fluorescence staining based flow cytometry; type: functional; outline: as §3
HeLa [11] = test: Induction of mitotic arrest in human HeLa cells assessed as increase in number of cells with mitotic DNA by indirect immunofluorescence staining; type: functional, cell-based
HeLa [12] = test: Induction of mitotic arrest in human HeLa cells assessed as mitotic index by indirect immunofluorescence staining (Rvb=2.2%); type: functional
HeLa [13] = test: Induction of mitotic arrest in human HeLa cells assessed as chromosomal condensation at 25 uM after 6 hrs fluorescence confocal microscopy; type: functional, cell-based; outline: as §1
[14] = Inhibition of tubulin polymerization at 100 uM by turbidimetry
HeLa [15] = test: Cell cycle arrest in human HeLa cells by accumulation of cells at G2/M phase at 25 uM after 9 hrs by propidium iodide staining based flow cytometry; type: functional; details: in the assay text read “M phase” for “G2/M phase”; outline: as §3
Bos taurus = species: Bos taurus; test: Inhibition of bovine brain tubulin polymerization at 10 uM by turbidimetry

SMILES	IC50 (U-937 [2]) [µM]	IC50 (HeLa [3]) [µM]	other results
COc1cc(NC(=O)/C=C/c2cccc(OCc3ccccc3)c2)cc(OC)c1OC	1.8	2.1	Activity (HeLa [1]): Active; IC50 (HL-60 [4]): 5.6 µM; IC50 (HL-60 [5]): 5.5 µM; Ratio IC50 (HL-60 [6]): 0.98
COc1cc(/C=C/C(=O)Nc2cc(OC)c(OC)c(OC)c2)cc(OC)c1OC	15.3	> 50	
COc1cc(NC(=O)/C=C/c2cccc(O)c2)cc(OC)c1OC	56.7	18.7	
COc1cccc(CCC(=O)Nc2cc(OC)c(OC)c(OC)c2)c1		> 50	
COc1ccccc1NC(=O)/C=C/c1cc(OC)c(OC)c(OC)c1	> 50	> 50	
COc1cc(NC(=O)/C=C/c2ccccc2)cc(OC)c1OC	45	> 50	
COc1cccc(/C=C/C(=O)Nc2cc(OC)cc(OC)c2)c1	> 50		
COc1cccc(/C=C/C(=O)Nc2ccccc2)c1	> 50	> 50	
COc1ccccc1NC(=O)/C=C/c1cccc(OC(F)(F)F)c1	40.4	9.8	
COc1cc(NC(=O)/C=C/c2cc(OC)c(OC)c(OC)c2)cc(OC)c1	9.7	38.9	
COc1cc(NC(C)=O)cc(OC)c1OC	> 50	> 50	
COc1cc(NC(=O)/C=C/c2ccc(O)cc2)cc(OC)c1	> 50	> 50	
C#CCOc1cccc(/C=C/C(=O)Nc2cc(OC)c(OC)c(OC)c2)c1	6	2	
COc1ccc(NC(=O)/C=C/c2cccc(OC)c2)cc1	18.1		
COc1cc2c(cc1O)CC[C@@H]1[C@@H]2CC[C@]2(C)[C@@H](O)CC[C@@H]12 [2-METHOXYESTRADIOL]			IC50 (HL-60 [4]): 3.4 µM; IC50 (HL-60 [5]): 0.9 µM; Ratio IC50 (HL-60 [6]): 0.26
COc1cccc(/C=C/C(=O)Nc2ccccc2OC)c1	> 50		
COc1cc(NC(=O)/C=C/c2cccc(OC(F)(F)F)c2)cc(OC)c1OC	13.2	4.4	IC50 (HL-60 [4]): 13.2 µM; IC50 (HL-60 [5]): 13.1 µM; Ratio IC50 (HL-60 [6]): 0.99

SMILES	IC50 (U-937 [2]) [µM]	IC50 (HeLa [3]) [µM]	other results
COc1cc2c(c(OC)c1OC)-c1ccc(OC)c(=O)cc1[C@@H](NC(C)=O)CC2 [COLCHICINE]			IC50 (HL-60 [4]): 0.053 µM; IC50 (HL-60 [5]): > 100 µM; Ratio IC50 (HL-60 [6]): >1000; Activity (HeLa [7]): 59%; Activity (HeLa [8]): 37%
COc1cccc(/C=C/C(=O)Nc2cc(OC)c(OC)c(OC)c2)c1	3	11.3	Activity (U-937 [9]): Active; Activity (HeLa [10]): Active; Activity (HeLa [11]): Active; Activity (HeLa [12]): 18.2%; Activity (HeLa [1]): Active; Activity (HeLa [13]): Active; inhibition [14]: Active; IC50 (HL-60 [4]): 3.1 µM; IC50 (HL-60 [5]): 11.6 µM; Ratio IC50 (HL-60 [6]): 3.74; Activity (HeLa [15]): 49%
COc1cccc(/C=C/C(=O)Nc2cc(C)cc(C)c2)c1	> 50		
COc1cccc(CCC(=O)Nc2ccccc2OC)c1	> 50	> 50	
COC(=O)/C=C/c1cccc(OC)c1	> 50	> 50	
COc1cccc(NC(=O)/C=C/c2cc(OC)c(OC)c(OC)c2)c1	> 50		
COc1cccc(/C=C/C(=O)Nc2ccc3c(c2)OCCO3)c1	15.9	20.1	
COc1cccc(/C=C/C(=O)NCc2cc(OC)c(OC)c(OC)c2)c1	> 50	> 50	
COc1cc(/C=C/C(=O)Nc2ccccc2)cc(OC)c1OC	> 50	> 50	
COc1ccc(NC(=O)/C=C/c2cc(OC)c(OC)c(OC)c2)cc1	22.4	> 50	
COc1ccccc1/C=C/C(=O)Nc1cc(OC)c(OC)c(OC)c1	5.1	6.1	
COc1ccccc1/C=C/C(=O)Nc1ccccc1OC	> 50	36.1	
COc1cccc(/C=C/C(=O)Nc2cccc(OC)c2)c1	> 50	> 50	
C=CCOc1cccc(/C=C/C(=O)Nc2cc(OC)c(OC)c(OC)c2)c1	13.3	5.4	
COc1cccc(/C=C/C(=O)Nc2c(C)cccc2C)c1	> 50	> 50	
CC(=O)O[C@H]1C(=O)[C@@]2(C)[C@H]([C@H](OC(=O)c3ccccc3)[C@]3(O)C[C@H](OC(=O)[C@H](O)[C@@H](NC(=O)c4ccccc4)c4ccccc4)C(C)=C1C3(C)C)[C@]1(OC(C)=O)CO[C@@H]1C[C@@H]2O			inhibition (Bos taurus): inactive; inhibition [14]: Active
COc1cc(NC(=O)/C=C/c2ccc(O)cc2)cc(OC)c1OC	32	> 50	
